Reference: ChEMBL document CHEMBL1143088, “Non-acidic pyrazole EP1 receptor antagonists with in vivo analgesic efficacy” (Bioorg Med Chem Lett, 2008)

Experiments:
[1] = Volume of distribution at steady state in rat at 10 mL/h/kg, iv; assay type: ADME, organism-based; conditions: in vivo, read-out: Vdss
Procedure, shortened: (§1)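 Male rats (n = 1 per compound) dosed iv at 10 mL/h/kg over 1 h via femoral vein cannula, target 1 mg free compound/kg, formulated at 0.1 mg/mL in 0.9% saline with 2% DMSO and 10–20% Kleptose (some with a molar equivalent NaOH), filtered before dosing.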

[2] = Clearance in blood in rat at 10 mL/h/kg, iv; assay type: ADME, organism-based; conditions: whole blood; procedure, shortened: as §1
Blood [3] = test: Drug uptake in FCA-induced hypersensitivity rat blood at 10 mg/kg, po administered with DMSO as vehicle; assay type: ADME, organism-based; design: dose 10 mg/kg, route oral; conditions: in vivo, read-out: Drug uptake
Procedure, shortened: (§2)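 CFA inflammatory pain rats dosed orally at 1, 3, 10 and 30 mg/kg in 2% DMSO and 20% Kleptose water; weight-bearing readout and blood/brain samples taken 1 h post-dose. Blood levels mean of seven rats; brain levels mean of two or three rats; Br:Bl average of three rats.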

[4] = Half life in rat at 10 mL/h/kg, iv; assay type: ADME, organism-based; conditions: in vivo; procedure, shortened: as §1
Cytochrome P450 1A2 = target: T1, Cytochrome P450 1A2 (Homo sapiens, UniProt P05177); test: Inhibition of CYP1A2; assay type: ADME
T1 sequence (P05177 whole entry): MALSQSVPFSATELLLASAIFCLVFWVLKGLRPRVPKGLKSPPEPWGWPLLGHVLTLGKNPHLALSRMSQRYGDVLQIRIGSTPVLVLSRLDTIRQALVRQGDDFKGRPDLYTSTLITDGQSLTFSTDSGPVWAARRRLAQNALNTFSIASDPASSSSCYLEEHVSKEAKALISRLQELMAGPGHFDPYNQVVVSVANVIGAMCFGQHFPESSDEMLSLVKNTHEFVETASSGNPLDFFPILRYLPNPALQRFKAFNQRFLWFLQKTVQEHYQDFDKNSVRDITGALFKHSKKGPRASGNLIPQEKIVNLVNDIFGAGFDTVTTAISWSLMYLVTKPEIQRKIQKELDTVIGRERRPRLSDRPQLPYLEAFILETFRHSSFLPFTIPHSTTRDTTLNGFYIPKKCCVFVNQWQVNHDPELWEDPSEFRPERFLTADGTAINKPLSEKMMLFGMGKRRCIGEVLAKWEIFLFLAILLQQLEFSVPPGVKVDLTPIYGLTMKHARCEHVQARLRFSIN

[5] = target: T2, Prostaglandin E2 receptor EP3 subtype (Homo sapiens, UniProt P43115); test: Antagonist activity at PGE2-EP3 receptor assessed as PGE2-induced intracellular calcium mobilization; assay type: functional, cell-based
T2 sequence (P43115 whole entry): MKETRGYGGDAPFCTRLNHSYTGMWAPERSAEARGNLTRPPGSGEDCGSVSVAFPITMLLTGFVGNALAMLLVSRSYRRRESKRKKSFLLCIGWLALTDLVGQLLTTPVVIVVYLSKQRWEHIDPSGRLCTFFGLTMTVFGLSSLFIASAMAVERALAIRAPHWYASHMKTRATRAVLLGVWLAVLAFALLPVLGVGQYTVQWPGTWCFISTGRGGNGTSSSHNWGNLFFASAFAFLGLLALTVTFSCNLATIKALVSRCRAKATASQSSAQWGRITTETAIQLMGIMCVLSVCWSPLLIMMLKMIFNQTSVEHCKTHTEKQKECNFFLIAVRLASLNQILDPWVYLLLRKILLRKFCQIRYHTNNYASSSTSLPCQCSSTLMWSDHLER

[6] = Ratio of drug level in brain to blood in Sprague-Dawley rat at […], iv; assay type: ADME, organism-based; design: route intravenous
Procedure, shortened: (§3)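 Male Sprague–Dawley rat given iv infusion over 18 h at 5 mL/kg/h (0.518 mg/kg/h) in 0.9% saline with 2% DMSO, 20% Kleptose. Serial blood samples every 15 min over last hour to confirm steady state; after 18 h blood taken, rat culled, brain homogenized; blood and brain analysed by LC/MS/MS.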

[7] = Ratio of drug level in brain to blood in FCA-induced hypersensitivity rat at 3 mg/kg, po administered with DMSO as vehicle; assay type: ADME, organism-based; design: dose 3 mg/kg, route oral; procedure, shortened: as §2
[8] = Ratio of drug level in brain to blood in FCA-induced hypersensitivity rat at 10 mg/kg, po administered with DMSO as vehicle; assay type: ADME, organism-based; design: dose 10 mg/kg, route oral; procedure, shortened: as §2
Cytochrome P450 3A4 = Cytochrome P450 3A4 (Homo sapiens, UniProt P08684); test: Inhibition of CYP3A4; assay type: ADME
Chain of Cytochrome P450 3A4 (P08684 whole entry): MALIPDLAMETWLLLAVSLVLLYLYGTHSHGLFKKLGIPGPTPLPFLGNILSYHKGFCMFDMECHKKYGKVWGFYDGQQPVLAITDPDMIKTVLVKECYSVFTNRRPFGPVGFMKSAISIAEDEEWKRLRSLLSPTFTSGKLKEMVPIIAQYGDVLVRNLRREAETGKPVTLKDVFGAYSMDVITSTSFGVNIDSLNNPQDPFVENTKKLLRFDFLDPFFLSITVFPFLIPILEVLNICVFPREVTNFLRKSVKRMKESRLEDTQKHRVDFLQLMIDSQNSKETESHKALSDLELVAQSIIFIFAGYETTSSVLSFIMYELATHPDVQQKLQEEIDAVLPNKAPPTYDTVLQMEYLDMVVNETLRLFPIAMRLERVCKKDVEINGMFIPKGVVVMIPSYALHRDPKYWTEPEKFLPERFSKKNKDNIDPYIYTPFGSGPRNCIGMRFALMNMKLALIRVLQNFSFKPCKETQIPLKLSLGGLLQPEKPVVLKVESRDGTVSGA

[9] = Ratio of drug level in brain to blood in FCA-induced hypersensitivity rat at 1 mg/kg, po administered with DMSO as vehicle; assay type: ADME, organism-based; design: dose 1 mg/kg, route oral; procedure, shortened: as §2
Brain [10] = test: Drug uptake in FCA-induced hypersensitivity rat brain at 10 mg/kg, po administered with DMSO as vehicle; assay type: ADME, organism-based; design: dose 10 mg/kg, route oral; conditions: in vivo, read-out: Drug uptake; procedure, shortened: as §2
Cytochrome P450 2C9 = Cytochrome P450 2C9 (Homo sapiens, UniProt P11712); test: Inhibition of CYP2C9; assay type: ADME
Chain of Cytochrome P450 2C9 (P11712 whole entry): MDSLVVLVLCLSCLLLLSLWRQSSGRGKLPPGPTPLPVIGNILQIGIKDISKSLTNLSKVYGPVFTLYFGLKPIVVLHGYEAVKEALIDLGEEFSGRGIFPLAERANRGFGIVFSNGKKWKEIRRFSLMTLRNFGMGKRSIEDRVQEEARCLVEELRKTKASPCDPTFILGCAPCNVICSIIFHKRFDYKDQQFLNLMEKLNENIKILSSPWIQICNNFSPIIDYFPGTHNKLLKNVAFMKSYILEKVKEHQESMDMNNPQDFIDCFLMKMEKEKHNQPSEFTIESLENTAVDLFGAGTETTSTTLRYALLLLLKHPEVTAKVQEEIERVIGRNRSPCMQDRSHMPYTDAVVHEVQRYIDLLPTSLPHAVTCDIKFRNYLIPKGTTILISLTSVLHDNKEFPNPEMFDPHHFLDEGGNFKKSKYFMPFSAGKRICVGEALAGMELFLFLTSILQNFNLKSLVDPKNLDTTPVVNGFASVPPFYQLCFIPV

Blood [11] = test: Drug uptake in FCA-induced hypersensitivity rat blood at 1 mg/kg, po administered with DMSO as vehicle; assay type: ADME, organism-based; design: dose 1 mg/kg, route oral; conditions: in vivo, read-out: Drug uptake; procedure, shortened: as §2
Cytochrome P450 2C19 = Cytochrome P450 2C19 (Homo sapiens, UniProt P33261); test: Inhibition of CYP2C19; assay type: ADME
Chain of Cytochrome P450 2C19 (P33261 whole entry): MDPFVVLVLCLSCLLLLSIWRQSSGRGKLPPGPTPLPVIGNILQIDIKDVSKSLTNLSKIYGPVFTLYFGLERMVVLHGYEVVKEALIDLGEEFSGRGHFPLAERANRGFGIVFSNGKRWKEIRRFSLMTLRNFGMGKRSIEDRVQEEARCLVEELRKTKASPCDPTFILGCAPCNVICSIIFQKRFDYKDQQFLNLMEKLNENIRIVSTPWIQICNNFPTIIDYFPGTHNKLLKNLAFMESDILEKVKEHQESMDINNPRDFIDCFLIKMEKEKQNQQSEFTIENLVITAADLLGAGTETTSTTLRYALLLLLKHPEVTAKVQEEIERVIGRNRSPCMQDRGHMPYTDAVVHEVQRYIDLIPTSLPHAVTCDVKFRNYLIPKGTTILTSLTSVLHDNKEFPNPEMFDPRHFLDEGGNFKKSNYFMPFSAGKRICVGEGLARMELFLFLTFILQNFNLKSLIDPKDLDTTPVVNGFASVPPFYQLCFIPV

[12] = target: T3, Prostaglandin E2 receptor EP1 subtype (Homo sapiens, UniProt P34995); test: Displacement of [3H]PGE2 from human PGE2-EP1 receptor expressed in CHO-K1 cells; assay type: cell-based
T3 sequence (P34995 whole entry): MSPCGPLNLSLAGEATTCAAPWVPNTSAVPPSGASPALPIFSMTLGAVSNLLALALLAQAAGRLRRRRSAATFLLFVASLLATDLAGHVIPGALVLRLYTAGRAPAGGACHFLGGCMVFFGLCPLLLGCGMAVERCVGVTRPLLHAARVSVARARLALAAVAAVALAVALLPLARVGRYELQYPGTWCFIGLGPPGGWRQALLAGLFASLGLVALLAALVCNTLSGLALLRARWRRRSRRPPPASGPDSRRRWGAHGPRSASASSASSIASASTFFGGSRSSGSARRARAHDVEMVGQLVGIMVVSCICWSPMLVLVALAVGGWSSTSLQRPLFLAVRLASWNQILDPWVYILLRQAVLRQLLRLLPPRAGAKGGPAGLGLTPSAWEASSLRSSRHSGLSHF

Blood [13] = test: Drug uptake in FCA-induced hypersensitivity rat blood at 3 mg/kg, po administered with DMSO as vehicle; assay type: ADME, organism-based; design: dose 3 mg/kg, route oral; conditions: in vivo, read-out: Drug uptake; procedure, shortened: as §2
[14] = Distribution coefficient, logD at pH 7.4; assay type: physicochemical; conditions: octanol/water
Procedure, shortened: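 Distribution coefficient between n-octanol and water buffered to pH 7.4; log10 of ratio of equilibrium concentrations of all species.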

Blood [15] = test: Drug uptake in FCA-induced hypersensitivity rat blood at 30 mg/kg, po administered with DMSO as vehicle; assay type: ADME, organism-based; design: dose 30 mg/kg, route oral; conditions: in vivo, read-out: Drug uptake; procedure, shortened: as §2
[16] = Ratio of drug level in brain to blood in FCA-induced hypersensitivity rat at 30 mg/kg, po administered with DMSO as vehicle; assay type: ADME, organism-based; design: dose 30 mg/kg, route oral; procedure, shortened: as §2
Rattus norvegicus = test: Reversal of FCA-induced hypersensitivity in orally dosed rat assessed as reduction in weight bearing administered with DMSO as vehicle; assay type: functional; conditions: po
Procedure, shortened: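 The CFA inflammatory pain model used rats dosed orally at 1, 3, 10 and 30 mg/kg in 2% DMSO and 20% Kleptose in water. Weight bearing was the efficacy readout at 1 h post-dose. Blood (seven rats) and brain (two to three rats) were sampled at that time. ED50 was given in mg/kg.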

[17] = target: T3, Prostaglandin E2 receptor EP1 subtype; test: Antagonist activity at PGE2-EP1 receptor assessed as PGE2-induced response by schild analysis; assay type: functional; conditions: read-out: pA2 (converted)
Cytochrome P450 2D6 = Cytochrome P450 2D6 (Homo sapiens, UniProt P10635); test: Inhibition of CYP2D6; assay type: ADME
Chain of Cytochrome P450 2D6 (P10635 whole entry): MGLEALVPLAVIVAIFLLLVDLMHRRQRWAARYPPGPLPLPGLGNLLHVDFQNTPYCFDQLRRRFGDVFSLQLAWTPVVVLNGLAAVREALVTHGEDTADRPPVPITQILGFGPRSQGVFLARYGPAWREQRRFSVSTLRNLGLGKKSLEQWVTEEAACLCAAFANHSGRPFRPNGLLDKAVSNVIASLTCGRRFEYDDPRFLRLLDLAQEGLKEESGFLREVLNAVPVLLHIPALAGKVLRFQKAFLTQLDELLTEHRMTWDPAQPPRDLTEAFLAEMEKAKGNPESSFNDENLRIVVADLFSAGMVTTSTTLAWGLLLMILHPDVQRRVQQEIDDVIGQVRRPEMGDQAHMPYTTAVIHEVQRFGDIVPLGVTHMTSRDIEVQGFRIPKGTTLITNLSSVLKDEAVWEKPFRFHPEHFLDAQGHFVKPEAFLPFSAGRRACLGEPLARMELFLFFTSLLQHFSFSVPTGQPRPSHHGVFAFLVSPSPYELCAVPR

[18] = target: T3, Prostaglandin E2 receptor EP1 subtype; test: Antagonist activity at PGE2-EP1 receptor assessed as PGE2-induced intracellular calcium mobilization; assay type: functional, cell-based
Brain [19] = test: Drug uptake in FCA-induced hypersensitivity rat brain at 3 mg/kg, po administered with DMSO as vehicle; assay type: ADME, organism-based; design: dose 3 mg/kg, route oral; conditions: in vivo, read-out: Drug uptake; procedure, shortened: as §2
[20] = Drug level in Sprague-Dawley rat blood at steady state at […], iv after 18 hrs; assay type: ADME, organism-based; design: route intravenous; conditions: whole blood, read-out: Drug uptake; procedure, shortened: as §3
Brain [21] = test: Drug uptake in FCA-induced hypersensitivity rat brain at 30 mg/kg, po administered with DMSO as vehicle; assay type: ADME, organism-based; design: dose 30 mg/kg, route oral; conditions: in vivo, read-out: Drug uptake; procedure, shortened: as §2
[22] = Drug level in Sprague-Dawley rat brain at steady state at […], iv after 18 hrs; assay type: ADME, organism-based; design: route intravenous; conditions: read-out: Drug uptake; procedure, shortened: as §3
Brain [23] = test: Drug uptake in FCA-induced hypersensitivity rat brain at 1 mg/kg, po administered with DMSO as vehicle; assay type: ADME, organism-based; design: dose 1 mg/kg, route oral; conditions: in vivo, read-out: Drug uptake; procedure, shortened: as §2
[24] = Clearance at steady state in Sprague-Dawley rat blood at […], iv after 18 hrs; assay type: ADME, organism-based; design: route intravenous; conditions: whole blood; procedure, shortened: as §3

Work on `Cc1cc(NC(=O)OC(C)(C)C)nn1Cc1cc(Cl)ccc1OCc1ccccc1` yielded a Vd [1] of 8.6 L/kg, a clearance [2] of 42 mL/min/kg and a concentration (Blood [3]) of 302 nM. The half-life [4] was 3 h, the IC50 (Cytochrome P450 1A2) was > 100 µM and the Ki [5] was > 10 µM. The Kp [6] was 3.44, the Kp [7] was 2.66 and the Kp [8] was 2.26. The IC50 (Cytochrome P450 3A4) was > 100 µM, the Kp [9] was 2.66 and the concentration (Brain [10]) was 781 nM. For the same compound, the IC50 (Cytochrome P450 2C9) was 16 µM, the concentration (Blood [11]) was 57 nM and the IC50 (Cytochrome P450 2C19) was > 100 µM. The IC50 [12] was 0.0251 µM, the concentration (Blood [13]) was 210 nM and the logD [14] was > 3.7. It also gave a concentration (Blood [15]) of 299 nM, a Kp [16] of 2.73 and an ED50 (Rattus norvegicus) of 5.36 mg/kg. The Kb [17] was 0.0501 µM, the IC50 (Cytochrome P450 2D6) was > 100 µM and the Ki [18] was 0.0158 µM. The concentration (Brain [19]) was 473 nM, the concentration at 18 h [20] was 408 nM and the concentration (Brain [21]) was 836 nM. For the same compound, the concentration at 18 h [22] was 1400 nM, the concentration (Brain [23]) was 106 nM and the clearance [24] was 54 mL/min/kg.
